The source of these data is ChEMBL document CHEMBL4145666, “In Search of Selectivity in Inhibition of ADAM10” (ACS Med Chem Lett, 2018).

The nature of series [1]: AUC (0 to last) in CD-1 mouse plasma at 10 mg/kg, ip by UPLC analysis. The class given is ADME, organism-based. Also noted: dose 10 mg/kg, time 0 - last, route intraperitoneal. The essentials:
(§1)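 Male CD-1 mice, 6–7 weeks old, about 30 g, fed and watered ad libitum. Single dose of 10 mg/kg ip or 25 mg/kg sc, given as 100 μL formulation; n = 3 per time point per route. At set times, blood was taken by cardiac puncture with heparinized syringes and spun to plasma. Brains were harvested after transcardiac saline perfusion, weighed and flash-frozen. Brain levels are in pmol/mg tissue.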

In series [2] the target is T1, Matrilysin (Homo sapiens) (UniProt P09237).
T1 sequence (whole entry): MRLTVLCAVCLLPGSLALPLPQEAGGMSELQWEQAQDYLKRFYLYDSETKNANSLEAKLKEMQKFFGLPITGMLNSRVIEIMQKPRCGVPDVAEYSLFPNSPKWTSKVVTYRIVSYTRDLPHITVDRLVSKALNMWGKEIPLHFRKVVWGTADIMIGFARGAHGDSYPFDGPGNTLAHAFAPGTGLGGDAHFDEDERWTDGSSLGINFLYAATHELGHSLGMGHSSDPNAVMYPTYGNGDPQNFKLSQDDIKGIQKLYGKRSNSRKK
Put plainly: Inhibition of recombinant human MMP7 expressed in Escherichia coli using MOCAc-Pro-Leu-Gly-Leu-A2pr(Dnp)-Ala-Arg-NH2 as substrate at 10 uM by fluorescence spectrophotometric method. The essentials:
(§2)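 Single inhibitor concentration of 10 μM, reported as percent inhibition. Enzymes and substrates as in earlier work, with inhibition run by a previously reported protocol.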

Series [3] is described as follows: Primary phase half life in CD-1 mouse brain at 10 mg/kg, ip by UPLC analysis. The conditions noted are these: read-out: alphat1/2. Type of series: ADME, organism-based. The essentials: as §1
Series [4] is described as follows: AUC (0 to infinity) in CD-1 mouse brain assessed per mg tissue at 25 mg/kg, sc by UPLC analysis. The class given is ADME, organism-based. Also noted: dose 25 mg/kg, route subcutaneous, time infinity. Particulars: in vivo. The gist of the method:
as §1

Series [5] is described as follows: AUC (0 to infinity) in CD-1 mouse brain assessed per mg tissue at 10 mg/kg, ip by UPLC analysis. Also noted: dose 10 mg/kg, route intraperitoneal, time infinity. The class given is ADME, organism-based. The conditions noted are these: in vivo. The essentials: as §1
A short description of series [6]: AUC (0 to last) in CD-1 mouse brain assessed per mg tissue at 10 mg/kg, ip by UPLC analysis. Particulars: in vivo. Type of series: ADME, organism-based. The gist of the method: as §1
Series [7] has as its target T2, Disintegrin and metalloproteinase domain-containing protein 10 (Homo sapiens, UniProt O14672).
T2 sequence (O14672 whole entry): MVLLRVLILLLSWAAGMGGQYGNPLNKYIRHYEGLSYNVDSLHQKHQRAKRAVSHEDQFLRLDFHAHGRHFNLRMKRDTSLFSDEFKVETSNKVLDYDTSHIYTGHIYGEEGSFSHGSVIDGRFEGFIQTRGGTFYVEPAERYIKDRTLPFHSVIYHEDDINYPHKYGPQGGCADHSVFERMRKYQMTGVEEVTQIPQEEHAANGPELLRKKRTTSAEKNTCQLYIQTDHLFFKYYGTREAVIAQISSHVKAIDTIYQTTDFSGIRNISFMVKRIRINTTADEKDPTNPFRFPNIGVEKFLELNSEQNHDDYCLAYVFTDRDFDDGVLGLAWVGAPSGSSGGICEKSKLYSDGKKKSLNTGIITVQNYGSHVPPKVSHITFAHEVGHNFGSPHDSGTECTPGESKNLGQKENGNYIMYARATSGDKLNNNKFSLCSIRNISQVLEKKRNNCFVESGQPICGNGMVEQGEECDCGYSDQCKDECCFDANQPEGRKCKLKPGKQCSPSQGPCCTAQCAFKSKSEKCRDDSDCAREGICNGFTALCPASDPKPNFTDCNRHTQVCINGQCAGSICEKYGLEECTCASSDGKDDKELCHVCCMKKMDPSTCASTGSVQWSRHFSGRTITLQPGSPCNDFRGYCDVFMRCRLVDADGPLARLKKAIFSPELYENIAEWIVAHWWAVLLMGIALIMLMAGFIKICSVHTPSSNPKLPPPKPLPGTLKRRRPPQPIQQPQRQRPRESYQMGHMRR
Briefly: Inhibition of recombinant human C-terminal His10-tagged ADAM10 (Thr214 to Glu672 residues) expressed in baculovirus infected Sf21 cells using McaKPLGL-Dpa-AR-NH2 as substrate by fluorescence spectrophotometric method. The essentials: (§3)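 Enzymes and their substrates were obtained as in earlier work, and inhibition was run by a previously reported protocol. Ki values were measured in triplicate.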

Series [8] can be described thus: Elimination half life in CD-1 mouse plasma at 10 mg/kg, ip by UPLC analysis. Type of series: ADME, organism-based. Particulars: read-out: beta t1/2. The essentials: as §1
Series [9] is described as follows: Primary phase half life in CD-1 mouse plasma at 25 mg/kg, sc by UPLC analysis. Type of series: ADME, organism-based. The conditions noted are these: read-out: alphat1/2. The gist of the method:
as §1

The target of a further series is Neutrophil collagenase (Homo sapiens, UniProt P22894). Briefly: Inhibition of recombinant human MMP8 catalytic domain (Phe99 to Gln269 residues) expressed in Escherichia coli using McaKPLGL-Dpa-AR-NH2 as substrate by fluorescence spectrophotometric method. The essentials:
as §3

For series [10], the target named is T3, Disintegrin and metalloproteinase domain-containing protein 9 (Homo sapiens) (UniProt Q13443).
T3 sequence (whole entry): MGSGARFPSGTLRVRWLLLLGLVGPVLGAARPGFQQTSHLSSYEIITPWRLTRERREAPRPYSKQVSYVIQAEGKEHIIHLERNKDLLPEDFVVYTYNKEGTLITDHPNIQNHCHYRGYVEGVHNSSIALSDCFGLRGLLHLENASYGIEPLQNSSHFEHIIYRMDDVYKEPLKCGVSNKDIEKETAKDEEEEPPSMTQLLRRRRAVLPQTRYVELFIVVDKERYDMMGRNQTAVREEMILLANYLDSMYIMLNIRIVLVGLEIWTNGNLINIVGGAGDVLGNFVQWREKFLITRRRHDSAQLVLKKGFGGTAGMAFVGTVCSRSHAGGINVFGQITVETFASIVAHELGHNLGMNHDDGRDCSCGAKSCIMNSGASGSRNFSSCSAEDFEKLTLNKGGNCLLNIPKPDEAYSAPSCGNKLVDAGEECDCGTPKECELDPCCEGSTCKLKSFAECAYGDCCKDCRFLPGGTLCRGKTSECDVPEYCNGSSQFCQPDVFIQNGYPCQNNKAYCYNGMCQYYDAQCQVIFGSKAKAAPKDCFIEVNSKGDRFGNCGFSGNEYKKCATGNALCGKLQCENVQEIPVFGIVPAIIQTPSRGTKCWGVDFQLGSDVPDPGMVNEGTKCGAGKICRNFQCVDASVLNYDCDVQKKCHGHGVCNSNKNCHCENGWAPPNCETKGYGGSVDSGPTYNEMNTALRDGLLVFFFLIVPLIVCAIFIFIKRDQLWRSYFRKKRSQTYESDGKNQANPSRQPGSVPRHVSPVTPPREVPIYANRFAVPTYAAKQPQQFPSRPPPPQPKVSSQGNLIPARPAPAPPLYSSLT
Briefly: Inhibition of recombinant human C-terminal His10-tagged ADAM9 (Ala206 to Asp697 residues) expressed in mouse cells using McaPLAQAV-Dpa-RSSSR-NH2 as substrate at 10 uM by fluorescence spectrophotometric method relative to control. The gist of the method:
as §2

Series [11] in a line: AUC (0 to infinity) in CD-1 mouse plasma at 25 mg/kg, sc by UPLC analysis. Also noted: dose 25 mg/kg, route subcutaneous, time infinity. Type of series: ADME, organism-based. The essentials: as §1
Series [12] deals with Stromelysin-1 (Homo sapiens) (UniProt P08254). Put plainly: Inhibition of recombinant human MMP3 catalytic domain expressed in Escherichia coli at 10 uM using MOCAc-Arg-Pro-LysPro-Val-Glu-Nva-Trp-Arg-Lys(Dnp)-NH2 as substrate by fluorescence spectrophotometric method relative to control. The essentials: as §2
Stromelysin-1 (Homo sapiens), sequence (P08254 100-477 limits assumed): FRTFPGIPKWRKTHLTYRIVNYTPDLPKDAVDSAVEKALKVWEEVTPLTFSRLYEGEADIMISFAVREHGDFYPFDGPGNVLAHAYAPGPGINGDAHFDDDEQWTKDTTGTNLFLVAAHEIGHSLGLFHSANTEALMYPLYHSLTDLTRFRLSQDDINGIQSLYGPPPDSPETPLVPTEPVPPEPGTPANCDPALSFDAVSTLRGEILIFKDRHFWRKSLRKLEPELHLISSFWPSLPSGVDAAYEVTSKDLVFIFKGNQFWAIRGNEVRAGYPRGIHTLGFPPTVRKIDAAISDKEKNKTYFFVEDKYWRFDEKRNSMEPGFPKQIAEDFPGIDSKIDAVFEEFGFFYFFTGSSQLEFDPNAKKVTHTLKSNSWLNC
The subject of another series is Mus musculus. Briefly: Time at which brain concentration stays above in-vitro Ki for ADAM10 in CD-1 mouse at 10 mg/kg, ip by UPLC analysis. Particulars: in vivo. The class given is ADME, organism-based. The gist of the method: as §1
A short description of series [13]: Primary phase half life in CD-1 mouse plasma at 10 mg/kg, ip by UPLC analysis. Particulars: read-out: alphat1/2. Type of series: ADME, organism-based. The gist of the method: as §1
The target of series [14] is Matrix metalloproteinase-14 (Homo sapiens) (UniProt P50281). Put plainly: Inhibition of recombinant human MMP14 catalytic domain (89 to 265 residues) expressed in Escherichia coli using MOCAc-Pro-Leu-Gly-Leu-A2pr(Dnp)-Ala-Arg-NH2 as substrate at 10 uM by fluorescence spectrophotometric method relative to control. The essentials:
as §2

Activity calls are given as the source filed them. The rule behind the calls is not given here.

Neutrophil collagenase, sequence (P22894 whole entry, the tested form may be a part): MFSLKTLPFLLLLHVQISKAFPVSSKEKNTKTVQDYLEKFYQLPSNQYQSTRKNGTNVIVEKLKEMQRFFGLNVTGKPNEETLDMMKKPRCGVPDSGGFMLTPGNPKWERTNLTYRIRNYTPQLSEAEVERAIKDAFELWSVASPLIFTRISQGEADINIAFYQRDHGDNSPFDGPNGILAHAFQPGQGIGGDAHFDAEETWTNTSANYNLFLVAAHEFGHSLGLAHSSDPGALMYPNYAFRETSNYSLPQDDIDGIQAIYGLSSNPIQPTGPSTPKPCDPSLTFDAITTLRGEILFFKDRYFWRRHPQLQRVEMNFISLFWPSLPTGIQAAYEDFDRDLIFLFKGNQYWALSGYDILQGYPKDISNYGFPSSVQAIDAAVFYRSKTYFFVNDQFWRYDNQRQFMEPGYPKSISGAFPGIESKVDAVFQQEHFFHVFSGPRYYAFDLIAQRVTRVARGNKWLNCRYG

As a reminder, the AUC(0-t) is the area under the concentration-time curve up to a stated or last time point. One may read the inhibition as how much of the control response was suppressed. Broadly, the Ki is the equilibrium dissociation constant of an inhibitor or competing ligand from its target. The AUC(0-inf) is the area under the concentration-time curve extrapolated to infinity. High values mean high exposure, low ones low exposure. Compound `O=C(NO)[C@H]1C[C@H](OC(=O)N2CCCC2)CC[C@@H]1C(=O)N1CCC(c2ccccc2)CC1` gave an area under the curve AUC(0-t) in [1] of 2.58 µM·h. Besides, the inhibition result in series [2] is “inactive”. Also, the half-life in series [3] was 28.8 min; in series [8], 315 min; in [9] it was 15.4 min; in series [13], 12.4 min. Besides, the values for the AUC in [4] and in series [5] were 77 pmol·min/mg and 14 pmol·min/mg, respectively. In [6], this compound returned an AUClast of 12.1 pmol·min. Besides, the Ki was 0.073 µM in series [7] and 8.7 µM on Neutrophil collagenase. For the same compound, the inhibition in series [10] is 15%; in series [12] it was 2%; in series [14], 19%. Further, the AUC(0-inf) in series [11] is 18.5 µM·h. Moreover, the Time in the series with Mus musculus came out at 20 min.
